The structures appear in SMILES notation.

The series can be described thus: Toxicity liver stage against HepG2, at 10uM. The class given is cell-based. Further details: test concentration 10 uM, cell line HepG2-A16-CD81EGFP. The settings on record: human, HepG2-A16-CD81EGFP cells; read-out: INHIBITION
In short, it runs like this: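 Uninfected HepG2-A16-CD81EGFP cells, 3 × 10^3 per well, 1536-well, plated on prespotted compound at 10 μM final, parasite-free screening media added to match infected plates; puromycin 10 μM positive, DMSO 0.5% negative; run in parallel with 48 h PbLuc assay at 37 °C, 5% CO2; viability by CellTiter-Glo luminescence, normalized to controls.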
Regarding `COc1ccccc1C(=O)N1CCOC2(CCCN(C(C)=O)C2)C1` (stereo not given), the cytotoxicity at 10 µM was -72.9%.

`CC(=O)NCc1ccc(C(=O)N2CCCC2c2cnn(C)c2)o1` (stereo not given): the cytotoxicity at 10 µM is -8.67%.

Regarding `c1cncc(N2CCOCC3(CN(Cc4cccs4)CCO3)C2)c1` (stereo not given), the cytotoxicity at 10 µM is -79.7%.

Turning to `COCCCC(=O)N1CCC(Nc2cccnn2)CC1`, the cytotoxicity at 10 µM is -3.69%.

For the molecule `CNc1nnc(SCc2nnc(C(C)(C)C)o2)s1`, the cytotoxicity at 10 µM was -1.05%.

For `CCCNC(=O)c1nc2c(o1)CN(c1ncccn1)C2`, the cytotoxicity at 10 µM worked out at 1.95%.

With `CCN(CC)S(=O)(=O)N1CCCC(c2nccn2Cc2ccncc2)C1` (stereo not given), the cytotoxicity at 10 µM is 9.2%.

Take `CCn1cc(NC(=O)C2CCN(Cc3ccccc3)CC2)cn1`: the cytotoxicity at 10 µM is 2.41%.

With `CC(=O)OC1CN(c2nc3c(Cl)cccc3s2)C1`, the cytotoxicity at 10 µM was -0.745%.

For the molecule `CCc1cc(N[C@H]2CCC[C@H]2CO)n2nccc2n1`, the cytotoxicity at 10 µM is -10.1%.

In the case of `COCCN(CCOC)C(=O)c1cc(F)cc2[nH]cnc12`, the cytotoxicity at 10 µM was -8%.

Take `CCOc1c(OC)cc(C=Cc2ncc(C(=O)NC)s2)cc1OC`: the cytotoxicity at 10 µM amounted to 1.62%.

`COc1ccc(-n2c(CCC(=O)O)nc3ccccc32)cc1CO`: the cytotoxicity at 10 µM was -0.334%.

For the molecule `CCc1cc(=O)n(CC(=O)NCC2CCCO2)c(-c2cccc(F)c2)n1` (stereo not given), the cytotoxicity at 10 µM is -1.61%.

For `Cc1cccc(C(=O)N2CCC(C(=O)c3cc(F)ccc3F)CC2)n1`, the cytotoxicity at 10 µM was -0.448%.

`Cc1cc(-c2cnc(C(C)C)nc2CN(C)C(=O)c2ccccn2)on1`: the cytotoxicity at 10 µM is 2.47%.

Take `CCc1nc(C2CCCN2CC(=O)Nc2cc(C)nn2C)no1` (stereo not given): the cytotoxicity at 10 µM is -7.82%.

Consider `CCN(CC1CCOC1)C(=O)c1cccnc1N1CCOCC1` (stereo not given), for which the cytotoxicity at 10 µM is -10.8%.

Turning to `CCN(CC)c1nc(O)cc(C(C)n2ncc3ccccc3c2=O)n1` (stereo not given), the cytotoxicity at 10 µM came to 2.47%.

As to `Cc1cc(C(=O)N2CCC[C@]3(C[C@@H](OCC4CC4)CO3)C2)no1`, the cytotoxicity at 10 µM is -78.9%.

In the case of `CNC(=O)c1ccc(=O)n(Cc2csc(C(C)(C)C)n2)c1`, the cytotoxicity at 10 µM is 6.8%.

`CS(=O)(=O)NC1CCc2[nH]c(=O)ccc2C1` (stereo not given): the cytotoxicity at 10 µM was found to be 3.46%.

As to `Cc1cc(NC(=O)C(C)N2CCN(c3nc(C)cs3)CC2)on1` (stereo not given), the cytotoxicity at 10 µM is -0.71%.

With `CNC(=O)c1ccc(C(=O)N2CCCC2c2c(C)nn(C)c2C)cn1` (stereo not given), the cytotoxicity at 10 µM was -12.8%.

`CC(C)Nc1nc2c(cc1C(=O)NCC1CC1)CCN(C)CC2`: the cytotoxicity at 10 µM is -5.72%.

In the case of `Cn1ccnc1C(=O)NCc1cc(=O)n2c(n1)CN(CC1CC1)CCC2`, the cytotoxicity at 10 µM worked out at 13.8%.

Regarding `CN(C)CC1(O)CCN(Cc2cnc3c(-c4ccccc4)cnn3c2)C1` (stereo not given), the cytotoxicity at 10 µM was -6.16%.

Regarding `COCC(=O)N1C[C@H]2CCCC(OCc3cccnc3)[C@H]2C1` (stereo not given in full), the cytotoxicity at 10 µM was -5.67%.

`CN(C)C(=O)N1C[C@H]2CCC[C@@]2(COc2ccccn2)C1`: the cytotoxicity at 10 µM worked out at 3.24%.

Consider `COc1cccc(CCNC(=O)CCS(=O)(=O)C2CCCC2)c1`, for which the cytotoxicity at 10 µM worked out at 2.2%.

Consider `Cc1cccc(CNC2CC3(CCN(CCO)CC3)c3ccccc32)n1` (stereo not given), for which the cytotoxicity at 10 µM is -110%.

Consider `O=C(NCc1cccnc1-n1cncn1)c1ccc2c(c1)CCO2`, for which the cytotoxicity at 10 µM is -14.2%.

As to `Cn1nnc2cc(C(=O)NS(=O)(=O)Cc3ccc(F)cc3)ccc21`, the cytotoxicity at 10 µM was -3.7%.

For the molecule `Cc1cc(N2CCCC2c2nccnc2C)ncn1` (stereo not given), the cytotoxicity at 10 µM was -20.8%.

For the molecule `O=C(C1CCC1)N1CCc2onc(Cn3cccn3)c2C1`, the cytotoxicity at 10 µM was -1.13%.

As for `c1cc(NCc2ccsc2)cc(-c2nnc[nH]2)c1`, the cytotoxicity at 10 µM was -54.5%.

Consider `CC(C)c1cc(CN(C)C(=O)CN2CCC(C(N)=O)CC2)no1`, for which the cytotoxicity at 10 µM was -0.0154%.

Turning to `CN(C)[C@H]1CCN(c2nc(C(C)(C)C)nc3c2cnn3C)C1`, the cytotoxicity at 10 µM is -6.12%.

As for `CCc1nnc(SC2CCCN(c3cccc(F)c3)C2=O)n1C` (stereo not given), the cytotoxicity at 10 µM was 7.17%.

With `c1ccc(C(OCCNC2CCc3ncnn3C2)c2ccccc2)cc1` (stereo not given), the cytotoxicity at 10 µM was -18.4%.

These data come from ChEMBL document CHEMBL4513216, “Probing the Open Global Health Chemical Diversity Library for Multistage-Active Starting Points for Next-Generation Antimalarials” (ACS Infect Dis, 2020).
